What was measured:
[1] = tested on: HRPT cells; test: Palmitate-induced lipoapoptosis by TUNEL in HRPT cells; assay type: cell-based, human; details: for Effect on palmitate-induced lipoapoptosis: drug 5 μM, 2 hr, then palmitate 100 μM, 16 hr
In short: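 Immortalized human kidney proximal tubule cells were grown to near confluence on glass coverslips. They were preincubated with test compound (5 μM, 2 hr, 37°C), then albumin-complexed palmitate was added (100 μM, 16 hr, 37°C). Fixed cells were scored by TUNEL under fluorescence microscopy at 400X by blinded operators, ten random fields, one experiment. Mean ± SD; ANOVA.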

[2] = molecular target: human FATP2 (Homo sapiens, UniProt O14975); test: BODIPY-C16 FA uptake in HRPT cells stably expressing human FATP2; assay type: cell-based

| Compound | Effect on palmitate-induced lipoapoptosis [1] | IC50 ([1]; read-out: IC50 for palmitate-induced apoptosis, compound 2 hr 37° C, then palmitate 100 μM, 16 hr) | IC50 [2] |
| --- | --- | --- | --- |
| Grassofermata | increased apoptosis | – | – |
| Cc1ccc2c(c1)C1(NN=C(c3ccccc3)S1)C(=O)N2 (centres unmarked) [Compound 1] | protective | 600 nM | – |
| CCCCCc1cccc(CC(=O)O)c1 [PBI-4050] | – | – | > 500000 nM |
| O=C1Nc2ccc(Br)cc2C12NN=C(c1ccccc1)S2 (centres unmarked) [Lipofermata] | protective | – | – |

Reference: paper PMC10527240 (International journal of biological macromolecules, 2023)
